Hits are enriched below; roughly 1.8% of the tested compounds scored in any of these assays.
Runt-SMMHC FRET: inhibitors of RUNX1 Runt–CBFb-SMMHC binding, primary screen, biochemical, FRET, Cerulean-Runt, Venus-CBFb-SMMHC, uHTS; Runt-related transcription factor 1 (Homo sapiens) + Core-binding factor subunit beta …; Cerulean-Runt/Venus-CBFb-SMMHC FRET ratio 530/480, 1 h; inhibition, % at 20 µM; hit rate 0.74% among 220,000; AID 1434, 2008;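 active = mean inhibition across duplicate retests at 20 µM reaching about 50%, limit read from the data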;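 note: inhibitors lower the FRET ratio by blocking Runt binding to CBFb-SMMHC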
Target sequence (Q01196 whole entry, looked up): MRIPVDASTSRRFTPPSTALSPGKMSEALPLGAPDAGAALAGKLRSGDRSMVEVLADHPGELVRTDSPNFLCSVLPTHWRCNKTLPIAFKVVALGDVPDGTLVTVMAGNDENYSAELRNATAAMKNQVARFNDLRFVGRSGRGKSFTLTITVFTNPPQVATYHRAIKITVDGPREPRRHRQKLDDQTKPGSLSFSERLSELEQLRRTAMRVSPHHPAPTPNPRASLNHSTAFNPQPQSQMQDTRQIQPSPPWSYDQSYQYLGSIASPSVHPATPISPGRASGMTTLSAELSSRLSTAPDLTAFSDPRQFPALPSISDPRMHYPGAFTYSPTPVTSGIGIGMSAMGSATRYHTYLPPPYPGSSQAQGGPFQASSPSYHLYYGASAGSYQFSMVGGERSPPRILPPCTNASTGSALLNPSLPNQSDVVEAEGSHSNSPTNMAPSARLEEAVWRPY
Target sequence (Q13951 whole entry, looked up): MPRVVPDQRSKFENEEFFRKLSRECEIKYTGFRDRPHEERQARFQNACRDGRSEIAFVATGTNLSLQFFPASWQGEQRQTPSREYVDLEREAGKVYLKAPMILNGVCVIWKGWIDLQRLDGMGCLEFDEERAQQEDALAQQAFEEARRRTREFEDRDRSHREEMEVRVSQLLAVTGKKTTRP
Runt-CBFb FRET: inhibitors of RUNX1 Runt–CBFb binding, primary screen, biochemical, FRET, Cerulean-Runt, Venus-CBFb, uHTS. hit rate 0.46% among 220,000. inhibition, % at 20 µM. Cerulean-Runt/Venus-CBFb FRET ratio 530/480, 1 h. Runt-related transcription factor 1 (Homo sapiens) + Core-binding factor subunit beta …;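 active = inhibition over about 50% at 20 µM in the single-dose screen, limit read from the data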
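System: Cerulean-labeled Runt domain protein | Quantity: 100 nM of each labeled protein | Schedule: 1 h compound exposure, room temperature | Detection: Fluorescence energy transfer, 422 nm excitation, 530/480 nm emission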
Hck-Nef inh: inhibitors of Nef-activated human Hck kinase, primary screen, biochemical, Z-Lyte FRET, 384-well, Hck-YEEI | Tyrosine-protein kinase HCK (Homo sapiens), P08631 | AID 463187, 2010 | inhibition, % at 20 µM | Recombinant Hck-YEEI plus Nef, Z-Lyte FRET kinase assay | hit rate 0.68% among 220,000;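 active = Hck-Nef kinase inhibition above about 50%, limit read from the data; inactive = inhibition below that limit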
RanGTP-Imp inh: inhibitors of RanGTP-importin-beta interaction, primary screen, biochemical, FRET, CFP-Ran, YFP-importin-beta, homogeneous. Ran GTPase (GTP-bound) - importin-beta complex. cell-free CFP-Ran/YFP-importin-beta FRET ratio. inhibition, % (concentration not given with the values). hit rate 1.1% among 300,000;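 active = more than half of the replicate wells show a fall in the fluorescence ratio signal beyond about 16%, limit read from the data, passing the limit was not always enough; inconclusive = exactly half of the replicate wells pass the set limit; inactive = fewer than half of replicates pass the limit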
YIC FRET counter: YIC intramolecular FRET probe signal interference, dose response, counter-screen for RanGTP-importin-beta inhibitor project, biochemical, fluorescence FRET. Purified YIC probe, intramolecular FRET ratio YFP/CFP. shares compounds with RanGTP-Imp inh. hit rate 40% among 1,000. IC50, µM;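 active = fitted half-maximal inhibitory concentration no more than tenfold above the top dose tested; inconclusive = flat fit with 30 to 70% activity, or poor fit; inactive = half-maximal concentration beyond tenfold above the top dose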
Of the large screens only hits and unclear results are named; the others gave an inactive call (follow-up assays come after a bar, where shown).

Cc1ccccc1Cn1nnc(-c2cccc(C(=O)O)c2)n1	RanGTP-Imp inh 16 | YIC FRET counter inactive
CC(=O)Nc1ccc(S(=O)(=O)NCc2nc(-c3cccc(C)c3)no2)cc1	RanGTP-Imp inh 15.3 (no result: Runt-SMMHC FRET, Runt-CBFb FRET, Hck-Nef inh) | YIC FRET counter 39.1
COC(=O)Cc1cc(OC)c(OC)cc1Cc1cc(OC)c(OC)cc1CC(=O)OC	none
O=C(Nc1cnc2ccccc2c1)c1cccc(-n2cnnn2)c1	RanGTP-Imp inh 19 | YIC FRET counter inactive
Cc1[nH]nc2c1C(c1ccoc1)C(C#N)=C(N)O2 (configuration not stated)	RanGTP-Imp inh 21 (no result: Runt-SMMHC FRET, Runt-CBFb FRET) | YIC FRET counter inactive
COc1cc(C2NC(=O)CCC2[N+](=O)[O-])c(OC)cc1Br (configuration not stated)	none (no result: Runt-SMMHC FRET, Runt-CBFb FRET, Hck-Nef inh)
COCCNC(=O)C(C)OC(=O)c1cc2occc2n1C (configuration not stated)	RanGTP-Imp inh 19 | YIC FRET counter inactive
O=C(NCc1ccco1)c1cnn2cccnc12	none
CC(C)(C)NC(=O)C(c1ccco1)N(Cc1ccc(F)cc1)C(=O)c1snc(C(N)=O)c1N (configuration not stated)	RanGTP-Imp inh 28 | YIC FRET counter inactive
CCc1ccc(N2C(=O)C(Cl)=C(N3CCCCCC3)C2=O)cc1	none (no result: Runt-SMMHC FRET, Runt-CBFb FRET, Hck-Nef inh)
O=C(NCCN1C(=O)S/C(=C\c2cccc(Cl)c2Cl)C1=O)C1=COCCO1	none (no result: Runt-SMMHC FRET, Runt-CBFb FRET, Hck-Nef inh)
COc1ccc(C(CNC(=O)c2cc(F)c(F)c(F)c2F)N2CCOCC2)cc1 (configuration not stated)	RanGTP-Imp inh 18.9 | YIC FRET counter inactive
CCOCCCNC(=O)/C(C#N)=C/c1ccc(-c2ccc(S(=O)(=O)N3CCOCC3)cc2)o1	RanGTP-Imp inh inconclusive
Cc1ccc(-c2ccc(/C=N/NC(=O)Cc3nnc(N)s3)o2)cc1Cl	none
COc1ccc(C2/C(=C(/O)c3ccc4c(c3)CC(C)O4)C(=O)C(=O)N2Cc2cccnc2)cc1 (configuration not stated)	none (no result: Runt-SMMHC FRET, Runt-CBFb FRET, Hck-Nef inh)
N#C/C(=C\N1CCN(Cc2ccc3c(c2)OCO3)CC1)c1nc2ccccc2s1	RanGTP-Imp inh 20 | YIC FRET counter inactive
C[C@H]1CN([C@@H](C)CO)C(=O)c2cccc(NC(=O)c3ccc(-c4nccs4)cc3)c2O[C@H]1CN(C)C(=O)Nc1ccccc1	none (no result: Runt-SMMHC FRET, Runt-CBFb FRET, Hck-Nef inh, RanGTP-Imp inh) | YIC FRET counter inactive
COc1ccccc1/C=N/NC(=O)CC(=O)NCCc1ccccc1	none (no result: Runt-SMMHC FRET, Runt-CBFb FRET, Hck-Nef inh)
Cc1ccc(Cl)cc1-n1c(=O)cc(N2CC(C)OC(C)C2)[nH]c1=O (configuration not stated)	RanGTP-Imp inh 56 | YIC FRET counter inactive
COc1ccc(S(=O)(=O)N2CCOC23CCN(S(C)(=O)=O)CC3)cc1	none (no result: Runt-SMMHC FRET, Runt-CBFb FRET, Hck-Nef inh)
COc1ccc2c(c1)NC(c1cc(Cl)cc(Cl)c1O)c1cccn1-2 (configuration not stated)	none (no result: RanGTP-Imp inh)
O=C(c1cnn(C(=O)c2cccc(S(=O)(=O)N3CCOCC3)c2)c1)c1cc(Cl)cc(Cl)c1O	none
COc1ccc(C(O)P(=O)(OC(C)C)OC(C)C)c(OC)c1 (configuration not stated)	none
CC12CN(C(=O)c3ccccc3Br)CC(C)(CN(C(=O)c3ccccc3Br)C1)C2=O	none
C/C(=N\OCC(=O)OCC(=O)NC(=O)c1ccccc1)c1ccc2c(c1)OCO2	RanGTP-Imp inh 16.7 (no result: Runt-SMMHC FRET, Runt-CBFb FRET, Hck-Nef inh) | YIC FRET counter inactive
NS(=O)(=O)c1ccc(C(=O)Nc2ccc(-c3nc4cccnc4s3)cc2)cc1	none
Cc1ccc(C2NC(=O)c3c(sc(C)c3C)N2)c(O)c1 (configuration not stated)	RanGTP-Imp inh 24.2 | YIC FRET counter inactive
NC(=O)c1ccccc1NC(=O)/C=C/c1ccc(Cl)cc1	RanGTP-Imp inh 23 | YIC FRET counter inactive
O=C(COc1ccc(C(=S)N2CCCC2)cc1)Nc1ccccc1C(F)(F)F	none (no result: Runt-SMMHC FRET, Runt-CBFb FRET, Hck-Nef inh)
N#C/C(=C\c1ccc(-c2ccc(F)cc2)o1)C(=O)Nc1nc(-c2cccs2)cs1	RanGTP-Imp inh 19 | YIC FRET counter inactive
O=C(c1cc2c(=O)n3ccccc3nc2s1)N1CCN(Cc2ccccc2)CC1	RanGTP-Imp inh 21.3 (no result: Runt-SMMHC FRET, Runt-CBFb FRET, Hck-Nef inh) | YIC FRET counter inactive
Cc1ccc(NC(=O)COC(=O)CN2C(=O)NC3(CCCC3)C2=O)cc1S(=O)(=O)N(C)C	none
COc1cccc(NC(=O)Nc2ccc3c(c2)N(C)C(=O)CS3)c1	RanGTP-Imp inh 20 | YIC FRET counter inactive
CCOC(=O)N1CCN(/C=C(\C#N)c2nc3ccccc3s2)CC1	RanGTP-Imp inh 21 | YIC FRET counter inactive
COC(=O)C1=C(O)/C(=C\c2ccc(OCC(=O)Nc3ccc(OC)cc3)cc2)N=C1C	none (no result: Runt-SMMHC FRET, Runt-CBFb FRET, Hck-Nef inh)
CC(C)(C)c1ccc(S(=O)(=O)NCC(=O)N2CCN(C(=O)c3ccco3)CC2)cc1	RanGTP-Imp inh 20.6 | YIC FRET counter inactive
Cc1cccn2c(=O)c(/C=C(\C#N)C(N)=O)c(Oc3ccccc3)nc12	Runt-SMMHC FRET 118.8, RanGTP-Imp inh 24.7 | YIC FRET counter 1.58
Cc1cc(C)nc(CCNC(=O)CC2C(=O)NCCN2Cc2ccccc2)n1 (configuration not stated)	none (no result: Runt-SMMHC FRET, Runt-CBFb FRET, Hck-Nef inh)
O=C(Nc1cccc(F)c1)c1ccc(S(=O)(=O)NCC2CCCO2)cc1 (configuration not stated)	RanGTP-Imp inh 21.4 | YIC FRET counter inactive
Oc1ccccc1/C=N/Nc1cc(N2CCCC2)nc(N2CCCC2)n1	RanGTP-Imp inh 29.1 | YIC FRET counter inactive
Cc1ccc2c(CC(=O)NNC(=O)c3ccccc3O)coc2c1	none (no result: Runt-SMMHC FRET, Runt-CBFb FRET, Hck-Nef inh)
O=C(CCS(=O)(=O)c1ccc(Cl)cc1)Nc1ccc(N2CCOCC2)cc1	none
O=C(NNc1c2ccccc2nc2ccccc12)c1ccc(Cl)cc1	RanGTP-Imp inh 20.2 (no result: Runt-SMMHC FRET, Runt-CBFb FRET, Hck-Nef inh) | YIC FRET counter inactive
CC(=O)c1c(C)[nH]c(C(=O)NCc2ccc(F)cc2)c1C	none
CC(C)(C)n1cnc2cc(NCc3ccc(Br)cc3)ccc21	RanGTP-Imp inh 23 (no result: Runt-SMMHC FRET, Runt-CBFb FRET, Hck-Nef inh) | YIC FRET counter inactive
COc1cc(C2C3=C(Nc4nc(N)[nH]c(=O)c42)c2ccccc2C3=O)ccc1O (configuration not stated)	none
O=C(O)CC1(CC(=O)Nc2ccc(F)c(Cl)c2)CCCCC1	none
CCCc1n(CC(O)COCc2ccccc2)c2ccccc2[n+]1C (configuration not stated)	RanGTP-Imp inh 35 | YIC FRET counter inactive
CCc1cc(=O)oc2c(CNCc3ccc(OC)cc3OC)c(O)c(Cl)cc12	RanGTP-Imp inh 33.8 (no result: Runt-SMMHC FRET, Runt-CBFb FRET, Hck-Nef inh) | YIC FRET counter 32.1
